Experiments:
[1] = system: Rattus norvegicus; experiment: Antihypertensive activity in Norwegian albino rat model of DOCA-salt-induced hypertension assessed as inhibition of systolic blood pressure at 10 mg/kg, po after 2 hrs by non-invasive tail cuff method relative to control; assay type: functional
Method in brief: (§1)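 DOCA-salt hypertensive rats; systolic pressure by tail cuff after 10 mg/kg, recorded hourly from 0 to 10 h; percent inhibition computed. Data as mean ± SEM, repeated-measures ANOVA.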

[2] = system: Rattus norvegicus; experiment: Antihypertensive activity in Norwegian albino rat model of DOCA-salt-induced hypertension assessed as inhibition of systolic blood pressure at 10 mg/kg, po after 6 hrs by non-invasive tail cuff method relative to control; assay type: functional; method in brief: as §1
[3] = system: Rattus norvegicus; experiment: Antihypertensive activity in Norwegian albino rat model of DOCA-salt-induced hypertension assessed as inhibition of systolic blood pressure at 10 mg/kg, po after 1 hr by non-invasive tail cuff method relative to control; assay type: functional; method in brief: as §1
[4] = system: Rattus norvegicus; experiment: Antihypertensive activity in Norwegian albino rat model of DOCA-salt-induced hypertension assessed as inhibition of systolic blood pressure at 10 mg/kg, po after 3 hrs by non-invasive tail cuff method relative to control; assay type: functional; method in brief: as §1
[5] = system: Rattus norvegicus; experiment: Antihypertensive activity in Norwegian albino rat model of DOCA-salt-induced hypertension assessed as inhibition of systolic blood pressure at 10 mg/kg, po after 8 hrs by non-invasive tail cuff method relative to control; assay type: functional; method in brief: as §1
[6] = system: Rattus norvegicus; experiment: Antihypertensive activity in Norwegian albino rat model of DOCA-salt-induced hypertension assessed as inhibition of systolic blood pressure at 10 mg/kg, po after 10 hrs by non-invasive tail cuff method relative to control; assay type: functional; method in brief: as §1
[7] = Inhibition of porcine kidney ACE assessed as reduction in hippuryl-histidyl-leucine hydrolysis to hippuric acid release incubated for 30 mins high-throughput colorimetric method; set-up: species or system Sus scrofa
Method in brief: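 Porcine kidney ACE in 1 M sodium borate buffer pH 8.2 with 0.3 M NaCl and 5 mM HHL substrate (stock); 37 °C for 30 min, stopped with 1 M HCl. Released hippuric acid complexed with pyridine and benzene sulfonyl chloride, cooled on ice, yellow colour read at 410 nm; IC50 from log plots, at least five determinations per concentration.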

[8] = system: Rattus norvegicus; experiment: Antihypertensive activity in Norwegian albino rat model of DOCA-salt-induced hypertension assessed as inhibition of systolic blood pressure at 10 mg/kg, po after 7 hrs by non-invasive tail cuff method relative to control; assay type: functional; method in brief: as §1
[9] = molecular target: Myosin light chain kinase, smooth muscle (Homo sapiens, UniProt Q15746); experiment: Inhibition of MLCK (unknown origin) incubated for 15 mins using [gamma-32P]-ATP by scintillation counting method
Chain of Myosin light chain kinase, smooth muscle (Q15746 whole entry): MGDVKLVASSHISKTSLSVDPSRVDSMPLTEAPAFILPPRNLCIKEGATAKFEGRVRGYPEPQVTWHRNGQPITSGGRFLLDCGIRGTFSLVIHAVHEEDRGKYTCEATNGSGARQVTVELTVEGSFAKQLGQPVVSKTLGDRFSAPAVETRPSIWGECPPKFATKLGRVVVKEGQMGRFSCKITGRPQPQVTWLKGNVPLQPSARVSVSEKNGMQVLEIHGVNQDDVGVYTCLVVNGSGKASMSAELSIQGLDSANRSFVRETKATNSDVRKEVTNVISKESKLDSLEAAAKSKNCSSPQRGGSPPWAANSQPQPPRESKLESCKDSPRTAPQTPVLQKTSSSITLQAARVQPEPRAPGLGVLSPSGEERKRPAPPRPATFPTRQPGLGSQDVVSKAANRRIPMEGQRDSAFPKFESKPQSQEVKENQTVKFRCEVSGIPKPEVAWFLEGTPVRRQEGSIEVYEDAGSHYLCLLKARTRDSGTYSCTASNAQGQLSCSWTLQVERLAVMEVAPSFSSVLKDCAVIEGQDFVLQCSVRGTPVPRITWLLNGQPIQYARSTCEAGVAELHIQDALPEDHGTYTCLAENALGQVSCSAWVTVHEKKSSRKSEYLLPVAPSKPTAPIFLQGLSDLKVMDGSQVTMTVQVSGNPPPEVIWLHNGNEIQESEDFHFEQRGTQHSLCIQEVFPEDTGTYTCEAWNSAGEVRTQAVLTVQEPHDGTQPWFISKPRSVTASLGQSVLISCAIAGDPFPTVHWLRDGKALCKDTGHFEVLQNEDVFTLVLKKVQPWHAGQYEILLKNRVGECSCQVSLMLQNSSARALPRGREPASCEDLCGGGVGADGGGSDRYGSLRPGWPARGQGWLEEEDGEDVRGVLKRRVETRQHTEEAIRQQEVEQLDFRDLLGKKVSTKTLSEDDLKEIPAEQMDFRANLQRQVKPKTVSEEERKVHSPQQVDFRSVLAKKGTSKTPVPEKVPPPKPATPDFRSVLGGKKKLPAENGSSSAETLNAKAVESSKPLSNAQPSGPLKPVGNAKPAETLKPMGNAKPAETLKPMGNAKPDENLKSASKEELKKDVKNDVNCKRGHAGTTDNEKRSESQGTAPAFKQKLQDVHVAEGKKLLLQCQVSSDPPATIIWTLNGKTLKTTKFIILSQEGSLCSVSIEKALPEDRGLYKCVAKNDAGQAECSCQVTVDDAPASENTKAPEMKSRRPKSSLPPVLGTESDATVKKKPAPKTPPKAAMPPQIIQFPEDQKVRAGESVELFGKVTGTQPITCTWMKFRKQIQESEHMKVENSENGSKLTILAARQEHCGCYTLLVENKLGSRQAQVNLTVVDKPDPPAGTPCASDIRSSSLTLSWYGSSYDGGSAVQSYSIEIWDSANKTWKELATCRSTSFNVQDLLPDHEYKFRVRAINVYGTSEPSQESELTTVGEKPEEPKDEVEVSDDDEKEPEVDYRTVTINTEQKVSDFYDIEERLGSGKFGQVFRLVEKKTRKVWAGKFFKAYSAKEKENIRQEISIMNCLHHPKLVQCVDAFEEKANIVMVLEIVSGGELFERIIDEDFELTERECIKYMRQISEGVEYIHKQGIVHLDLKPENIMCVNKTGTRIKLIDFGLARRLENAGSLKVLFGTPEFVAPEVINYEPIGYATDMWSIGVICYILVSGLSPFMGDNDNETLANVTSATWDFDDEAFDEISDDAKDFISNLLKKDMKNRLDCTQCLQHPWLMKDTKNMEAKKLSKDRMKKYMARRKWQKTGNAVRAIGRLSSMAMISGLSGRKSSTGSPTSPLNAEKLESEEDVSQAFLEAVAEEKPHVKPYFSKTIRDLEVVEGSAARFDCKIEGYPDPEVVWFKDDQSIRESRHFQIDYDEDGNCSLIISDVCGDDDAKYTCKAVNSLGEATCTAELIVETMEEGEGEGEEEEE
Method in brief: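 Active MLCK thawed on ice with kinase assay and dilution buffers and substrate; reaction with γ-32P-ATP incubated 15 min at 30 °C in a water bath, spotted on phosphocellulose P81 paper, washed three times ~10 min in 1% phosphoric acid. Radioactivity by scintillation counting, blank-corrected cpm converted to specific activity (nmol/min/mg); IC50 from log plots, at least five determinations per concentration.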

[10] = system: Rattus norvegicus; experiment: Antihypertensive activity in Norwegian albino rat model of DOCA-salt-induced hypertension assessed as inhibition of systolic blood pressure at 10 mg/kg, po after 5 hrs by non-invasive tail cuff method relative to control; assay type: functional; method in brief: as §1
[11] = system: Rattus norvegicus; experiment: Antihypertensive activity in Norwegian albino rat model of DOCA-salt-induced hypertension assessed as inhibition of systolic blood pressure at 10 mg/kg, po after 4 hrs by non-invasive tail cuff method relative to control; assay type: functional; method in brief: as §1
[12] = system: Rattus norvegicus; experiment: Antihypertensive activity in Norwegian albino rat model of DOCA-salt-induced hypertension assessed as inhibition of systolic blood pressure at 10 mg/kg, po after 9 hrs by non-invasive tail cuff method relative to control; assay type: functional; method in brief: as §1
[13] = system: Rattus norvegicus; experiment: Antihypertensive activity in Norwegian albino rat assessed as inhibition of systolic blood pressure at 10 mg/kg, po after 1 hr by invasive carotid artery cannulation method relative to control; assay type: functional
[14] = system: Rattus norvegicus; experiment: Gastrointestinal toxicity in Norwegian rat assessed as ulcerative index at 50 mg/kg, po after 17 hrs; assay type: organism-based; conditions: in vivo
[15] = system: Rattus norvegicus; experiment: Antihypertensive activity in Norwegian albino rat assessed as inhibition of systolic blood pressure at 10 mg/kg, po after 0.3 hrs by invasive carotid artery cannulation method relative to control; assay type: functional
[16] = system: Rattus norvegicus; experiment: Antihypertensive activity in Norwegian albino rat assessed as inhibition of systolic blood pressure at 10 mg/kg, po after 4 hrs by invasive carotid artery cannulation method relative to control; assay type: functional
[17] = physchem; conditions: buffer, pH 7.4
[18] = system: Rattus norvegicus; experiment: Antihypertensive activity in Norwegian albino rat assessed as inhibition of systolic blood pressure at 10 mg/kg, po after 3 hrs by invasive carotid artery cannulation method relative to control; assay type: functional
[19] = system: Rattus norvegicus; experiment: Antihypertensive activity in Norwegian albino rat assessed as inhibition of systolic blood pressure at 10 mg/kg, po after 2 hrs by invasive carotid artery cannulation method relative to control; assay type: functional
[20] = system: Rattus norvegicus; experiment: Antihypertensive activity in Norwegian albino rat assessed as inhibition of systolic blood pressure at 10 mg/kg, po after 0.15 hrs by invasive carotid artery cannulation method relative to control; assay type: functional

| SMILES | inhibition in vivo at 10 mg/kg [1] | inhibition in vivo at 10 mg/kg [2] | inhibition in vivo at 10 mg/kg [3] | inhibition in vivo at 10 mg/kg [4] | inhibition in vivo at 10 mg/kg [5] | inhibition in vivo at 10 mg/kg [6] | IC50 [7] | inhibition in vivo at 10 mg/kg [8] | IC50 ([9]; read-out: IC50) | inhibition in vivo at 10 mg/kg [10] | inhibition in vivo at 10 mg/kg [11] | inhibition in vivo at 10 mg/kg [12] | IC50 ([9]; read-out: pIC50 (converted)) | also measured |
| --- | --- | --- | --- | --- | --- | --- | --- | --- | --- | --- | --- | --- | --- | --- |
| Cc1cc(C)nc(Nc2nc3ccccc3s2)n1 | 0% | 7.11% | 0.44% | 0.44% | 8.44% | 8.89% | > 100 µM | 8.44% | > 100 µM | 5.33% | 1.33% | 8.89% | – | – |
| CC(=O)c1c(C)nc(Nc2nc3ccccc3s2)nc1C | 0.44% | 7.08% | 0.88% | 0.88% | 7.52% | 8.41% | > 100 µM | 7.52% | > 100 µM | 5.31% | 2.21% | 7.96% | – | – |
| CCOC(=O)C1=C(C)NC(OC)N(CC(=O)c2ccc(OC)cc2)C1c1ccc(Cl)cc1 (stereo not drawn) | – | – | – | – | – | – | > 100 µM | – | 18.2 µM | – | – | – | 5490 µM | – |
| COC(=O)C1=C(C)N=C2Sc3ccccc3N2C1c1ccccc1Cl (stereo not drawn) | 2.65% | 24.8% | 1.77% | 14.6% | 28.8% | 33.6% | > 100 µM | 27% | 9.8 µM | 22.6% | 18.1% | 31.4% | 10200 µM | – |
| COC(=O)C1=C(C)N=C2Sc3ccccc3N2C1c1ccc(Cl)cc1 (stereo not drawn) | 11.5% | 28.8% | 2.65% | 14.6% | 33.6% | 40.3% | > 100 µM | 31.4% | 9.1 µM | 28.8% | 24.8% | 38% | 11000 µM | inhibition in vivo at 10 mg/kg [13]: 15.9%; UI [14]: 0.36; inhibition in vivo at 10 mg/kg [15]: 4.42%; inhibition in vivo at 10 mg/kg [16]: 49.6%; logD [17]: 5.44; inhibition in vivo at 10 mg/kg [18]: 31%; inhibition in vivo at 10 mg/kg [19]: 24.8%; inhibition in vivo at 10 mg/kg [20]: 2.21% |
| COC(=O)C1=C(C)N=C2Sc3ccccc3N2C1c1ccccc1O (stereo not drawn) | 8.48% | 33% | 3.57% | 19.6% | 42% | 46.4% | > 100 µM | 36.6% | 4.3 µM | 26.3% | 24.1% | 43.8% | 23300 µM | – |
| COC(=O)C1=C(C)N=C2Sc3ccccc3N2C1c1ccc(O)cc1 (stereo not drawn) | 7.89% | 34.2% | 3.51% | 19.7% | 39.5% | 42.1% | > 100 µM | 38.2% | 4.21 µM | 29.4% | 25.4% | 40.8% | 23800 µM | – |
| COC(=O)C1=C(C)N=C2Sc3ccccc3N2C1c1ccc(N(C)C)cc1 (stereo not drawn) | 2.65% | 24.8% | 1.77% | 14.6% | 28.8% | 33.6% | > 100 µM | 27% | 4.37 µM | 22.6% | 18.1% | 31.4% | 22900 µM | – |
| CCOC(=O)C1=C(C)N=C2Sc3ccccc3N2C1c1ccccc1Cl (stereo not drawn) | 2.65% | 24.8% | 1.77% | 14.6% | 28.8% | 33.6% | > 100 µM | 27% | 10.8 µM | 22.6% | 18.1% | 31.4% | 9260 µM | – |
| CCc1nc(Nc2nc3ccccc3s2)nc(C)c1C(C)=O | 0% | 7.56% | 0.44% | 0.44% | 8% | 8.89% | > 100 µM | 8% | > 100 µM | 6.22% | 1.33% | 8.44% | – | – |
| CCOC(=O)C1=C(C)NC(OC)N(CC(=O)c2ccc(Cl)cc2)C1c1ccc(Cl)cc1 (stereo not drawn) | – | – | – | – | – | – | > 100 µM | – | 41.3 µM | – | – | – | 2420 µM | – |
| CCOC(=O)C1=C(C)NC(OC)N(CC(=O)c2ccc(Cl)cc2)C1c1ccc(O)cc1 (stereo not drawn) | – | – | – | – | – | – | > 100 µM | – | 15.2 µM | – | – | – | 6580 µM | – |
| CCOC(=O)C1=C(C)NC(OC)N(CC(=O)c2ccc(OC)cc2)C1c1ccc(O)cc1 (stereo not drawn) | – | – | – | – | – | – | > 100 µM | – | 9.8 µM | – | – | – | 10.2 µM | – |
| CCOC(=O)C1=C(C)NC(OC)N(CC(=O)c2ccc(OC)cc2)C1c1ccc(OC)cc1 (stereo not drawn) | – | – | – | – | – | – | > 100 µM | – | 4.1 µM | – | – | – | 24.4 µM | – |
| CCOC(=O)C1=C(C)NC(OC)N(CC(=O)c2ccccc2)C1c1ccc(Cl)cc1 (stereo not drawn) | – | – | – | – | – | – | > 100 µM | – | 31.3 µM | – | – | – | 3190 µM | – |
| CCOC(=O)C1=C(C)NC(OC)N(CC(=O)c2ccccc2)C1c1ccc(C)cc1 (stereo not drawn) | – | – | – | – | – | – | > 100 µM | – | 19.2 µM | – | – | – | 5210 µM | – |
| CCOC(=O)C1=C(C)NC(OC)N(CC(=O)c2ccc(OC)cc2)C1c1ccc(C)cc1 (stereo not drawn) | – | – | – | – | – | – | > 100 µM | – | 5.1 µM | – | – | – | 19.6 µM | – |
| CCOC(=O)C1=C(C)NC(OC)N(CC(=O)c2ccc(Cl)cc2)C1c1ccc(OC)cc1 (stereo not drawn) | – | – | – | – | – | – | > 100 µM | – | 30.3 µM | – | – | – | 3300 µM | – |
| CCOC(=O)C1=C(C)NC(OC)N(CC(=O)c2ccc(Cl)cc2)C1c1ccc(C)cc1 (stereo not drawn) | – | – | – | – | – | – | > 100 µM | – | 29.2 µM | – | – | – | 3420 µM | – |
| CCOC(=O)C1=C(C)NC(OC)N(CC(=O)c2ccccc2)C1c1ccccc1 (stereo not drawn) | – | – | – | – | – | – | > 100 µM | – | 23.3 µM | – | – | – | 4290 µM | – |
| CCOC(=O)C1=C(C)NC(OC)N(CC(=O)c2ccc(Cl)cc2)C1c1ccccc1 (stereo not drawn) | – | – | – | – | – | – | > 100 µM | – | 33.3 µM | – | – | – | 3000 µM | – |
| CCOC(=O)C1=C(C)NC(OC)N(CC(=O)c2ccccc2)C1c1ccc(OC)cc1 (stereo not drawn) | – | – | – | – | – | – | > 100 µM | – | 7.4 µM | – | – | – | 13.5 µM | – |
| CCOC(=O)C1=C(C)NC(OC)N(CC(=O)c2ccc(OC)cc2)C1c1ccccc1 (stereo not drawn) | – | – | – | – | – | – | > 100 µM | – | 13.3 µM | – | – | – | 7.52 µM | – |
| CCOC(=O)C1=C(C)NC(OC)N(CC(=O)c2ccccc2)C1c1ccc(O)cc1 (stereo not drawn) | – | – | – | – | – | – | > 100 µM | – | 10.2 µM | – | – | – | 9.8 µM | – |
| CC(C)Cc1ccc(C(C)C(=O)O)cc1 (stereo not drawn) [IBUPROFEN] | – | – | – | – | – | – | – | – | – | – | – | – | – | UI [14]: 1.97 |

— ChEMBL document CHEMBL3616444, “Design, synthesis and pharmacological evaluation of pyrimidobenzothiazole-3-carboxylate derivatives as selective L-type calcium channel blockers” (Bioorg Med Chem, 2015)
